Most compounds without a hit are left out; they make up all but 1.9% or so of the library.
pCIP destab = lowers stability of the mouse p/CIP coactivator protein. F442A p/CIP-EGFP cells, EGFP fluorescence, 16 h. decrease of EGFP signal, % at 10 µM. 0.01% of 290,000 active. AID 1984;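 active means EGFP signal decrease of at least 30% at 10 µM or well 3 SD below plate mean, unless failing retest; inactive means the rest, including hits failing retest or dose response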
UBC9 SUMO inh = blocks human SUMOylation mediated by UBC9; HTRF SUMOylation assay, SAE1/SAE2 + UBC9, in vitro; inhibition, % at 35 µM; 0.36% of 290,000 active; AID 2006; in the data active means inhibition above about 50%, passing the limit was not always enough
Target sequence (P63279 whole entry, looked up): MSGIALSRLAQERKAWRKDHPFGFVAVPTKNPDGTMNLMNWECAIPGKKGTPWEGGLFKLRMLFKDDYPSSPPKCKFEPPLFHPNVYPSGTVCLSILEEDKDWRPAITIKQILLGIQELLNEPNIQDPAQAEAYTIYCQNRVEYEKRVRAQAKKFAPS
CTSL1 counter = cathepsin L1 inhibition, PFM18AAP counter-screen | recombinant F. hepatica cathepsin L1, Z-Leu-Arg-MCA fluorescence | inhibition, % at 5.96 µM | 0.49% of 300,000 active | AID 1906;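 active means inhibition above the mean of all tested compounds plus 3 SD, set per screening campaign, cut at about 17% in these data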;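 further: 0% = plate median of test compound wells and 100% = 1 µM Z-Phe-Ala-diazomethylketone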
T cell HTS = T cell immune modulation candidate; response (vesicle binding), % at 7 µM; AID 2052; 0.068% of 330,000 active; 2C CD8+ T cell-vesicle binding, flow cytometry; stronger effect = lower value;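 active means response, share of CD8 T cells binding vesicles, and their 90th percentile fluorescence all below set limits, cut at about 80% in these data, passing the limit was not always enough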;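 further: values below 100% mean blocked vesicle binding to the CD8+ T cells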
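Assay system – 2C mouse CD8+ T cells · Also added – QL9-loaded Drosophila micro-vesicles · Timing – Cell–vesicle co-incubation 1.5 h at 37 °C, staining 20 min on ice · Signal – flow cytometry of vesicle-bound cells · Measure – percent CD8+ FL2 mean versus row control · Controls – Peptide-free naked vesicles (low) and QL9 vesicles with 0.7% DMSO vehicle (high)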
IMP-1 inhibitor = blocks Pseudomonas aeruginosa IMP-1 metallo-beta-lactamase; inhibition, % at 5.6 µM; 0.45% of 290,000 active; purified IMP-1, nitrocefin hydrolysis, epi-absorbance fluorescence;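 active means inhibition above the mean plus 3 SD of all compounds in the same screening run, cut at about 4.5% in these data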;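 further: 0% = IMP-1 with DMSO and 100% = DMSO wells lacking enzyme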
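Test system: recombinant IMP-1 enzyme, purified / Medium: HEPES buffer pH 7.1 with ZnSO4 and Brij 35 / Doses: single dose, 5.6 µM / Times: 25 °C, 15 min preincubation, 25 min reaction / Detection: Epi-absorbance via hydrolysed-nitrocefin quenching of white-plate fluorescence, 480/530 nm, EDTA stop / Evaluation: percent inhibition from optical density relative to buffer-blank wells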
VIM-2 inh = blocks Pseudomonas aeruginosa VIM-2 metallo-beta-lactamase; AID 1527; purified VIM-2, nitrocefin hydrolysis, epi-absorbance fluorescence; 0.89% of 290,000 active; inhibition, % at 5.6 µM;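 active means inhibition above the mean of all tested compounds plus 3 SD, cutoff set per screening run, cut at about 7.5% in these data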;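 further: red hydrolysis product quenches plate fluorescence so inhibitors raise well fluorescence; 0% = enzyme with DMSO and 100% = DMSO without enzyme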
Active calls of the source: *; i = inactive; nt = no result shown.

SMILES | pCIP destab | UBC9 SUMO inh | CTSL1 counter | T cell HTS | IMP-1 inhibitor | VIM-2 inh
CN(c1ccc(C(=O)Nc2ccc3c(c2)OCCO3)cc1)S(C)(=O)=O | 7.4 | -2.8 | -3.5 | 332.9 | -5.0 | -1.1
Cc1cc(C)c2cc(C(=O)N3CCC(C(=O)c4ccc(F)cc4)CC3)[nH]c2c1 | 1.8 | -7.5 | 1.4 | 322.7 | 4.5* | 0.6
CCCCCC(=O)Nc1ccc(C(=O)CN2C(=O)NC3(CCCCCC3)C2=O)cc1 | nt | nt | 0.8 | 261.4 | nt | nt
C/C(=N\Nc1ccc([N+](=O)[O-])cc1)c1ccc(C#N)cc1 | -3.3 | 21.8 | 4.6 | 393.8 | -1.3 | -1.5
CN(/N=C/c1ccncc1)C1=NS(=O)(=O)c2ccccc21 | -9.7 | 20.7 | -4.3 | 345.0 | -2.6 | 9.9*
Cc1c(OC(C)C(=O)NCCN2CCOCC2)ccc2c(-c3ccccc3)cc(=O)oc12 (stereo not given) | -3.8 | -1.4 | 3.1 | 214.2 | -0.6 | 1.2
Nc1nonc1C(=O)NCCN=Cc1cc(Cc2ccccc2)cc(Br)c1O | 3.8 | 2.8 | 1.4 | 231.5 | 8.7* | -4.2
CC(=O)c1cccc(Nc2nc(-c3ccccc3)nc3ccccc23)c1 | -8.4 | 6.2 | 5.0 | 171.0 | -0.7 | 0.8
O=C(NC1CCN(C(=O)Nc2ccc(F)cc2)CC1)c1ccc(F)cc1 | -5.1 | 2.2 | -1.7 | 244.9 | -1.3 | 3.2
Cc1ccc(OCc2cccc(S(=O)(=O)N(C)C)c2)c([N+](=O)[O-])n1 | -4.7 | -3.6 | -1.4 | 245.6 | -1.6 | -2.9
NS(=O)(=O)c1cc(C(=O)OCC(=O)Nc2ccc3c(c2)OCO3)ccc1Cl | nt | nt | nt | 109.2 | nt | nt
CCOc1ccccc1NC(=O)Nc1ccc(CC#N)cc1 | -3.2 | 11.1 | 1.0 | 889.0 | -1.7 | -3.9
CC(=O)C1=C(C)OC2(O)c3ccccc3C(=O)C12O (stereo not given) | -0.7 | nt | 51.2* | 379.2 | -3.4 | -1.4
O=C(Nc1ccccn1)C1CCN(S(=O)(=O)c2ccc(Cl)cc2)CC1 | nt | nt | 6.0 | 375.1 | nt | nt
Nc1nccnc1C(=O)OCC(=O)NCCc1ccc(Cl)cc1 | nt | nt | nt | 457.8 | nt | nt
Cc1ccc(NC2=C(Cl)C(=O)OC2OC(=O)c2ccco2)c(C)c1 (stereo not given) | nt | nt | 47.8* | 472.9 | -6.2 | -4.5
Cc1cc(-c2[nH]nc3c2C(c2ccsc2)C(C#N)=C(N)O3)c(C)s1 (stereo not given) | -8.0 | -8.0 | -0.5 | 216.5 | -0.6 | -1.7
CCOC(=O)/C(=C/C=C1\Sc2cc(OCC)c(OCC)cc2N1CC)C(C)=O | -137.1 | 30.1 | 3.1 | i | 6.2* | 6.8
COc1ccc(CC(=O)NNC(=O)c2ccc(NC(C)=O)cc2)cc1 | -22.9 | 12.3 | -2.2 | 352.4 | 9.6* | -1.4
COc1cc(OC)c(NC2=CC(=O)C(=O)c3ccccc32)cc1Cl | -5.9 | 23.3 | 22.7* | 266.9 | -4.3 | -3.9
COc1cc(CNCc2ccccn2)ccc1OCc1ccc(Cl)c(Cl)c1 | -3.3 | 16.7 | -2.4 | 265.6 | -5.0 | 10.1*
O=C(Nc1ccccc1Oc1ccccc1)c1cccs1 | -13.0 | 6.0 | -1.9 | 227.9 | -2.3 | -2.1
CC(C)CCn1c(=O)c2ccccc2n2c(CCC(=O)NC3CCN(Cc4ccccc4)CC3)nnc12 | -9.0 | 6.7 | -1.0 | 465.5 | -3.5 | 3.9
C[C@H](NC(=O)[C@H]1N2C(=O)c3ccccc3C2SC1(C)C)C(=O)N1CCN(C)CC1 (stereo not given in full) | -8.6 | -3.0 | 21.1* | 345.5 | -2.4 | -1.4
CC1(c2cccc3ccccc23)NC(=O)N(CC(=O)NC2CCS(=O)(=O)C2)C1=O (stereo not given) | 7.3 | -8.7 | -0.5 | 316.3 | -3.3 | -4.6
SMILES | pCIP destab | UBC9 SUMO inh | CTSL1 counter | T cell HTS | IMP-1 inhibitor | VIM-2 inh
N#CCOc1ccc2oc(-c3ccco3)cc(=O)c2c1 | -1.2 | 52.4* | 2.9 | 450.5 | -3.2 | -1.4
CCSc1ncc(Cl)c(C(=O)Nc2ccc(S(N)(=O)=O)cc2)n1 | -13.7 | -5.2 | 3.3 | 194.7 | 0.4 | 8.6*
COc1ccc(NC(=O)C(=O)N/N=C\c2ccc(CNC(=O)C(=O)Nc3ccc(C)c(C)c3)o2)c(OC)c1 | -3.7 | 58.0* | 4.6 | 524.7 | -5.9 | -4.4
COc1ccc(NC(=O)NNC(=O)c2ccc(-c3ccccc3)cc2)cc1 | -2.5 | 36.9 | 1.7 | 263.9 | 4.9* | -0.9
COc1cc(/C=C2\CCC(C3CCCC3)C2=O)cc(OC)c1OC (stereo not given) | -1.9 | -3.2 | 27.4* | 443.2 | -2.4 | -0.3
C[C@@H](C(=O)Nc1nc(-c2ccccn2)cs1)N1C(=O)C2CCCCC2C1=O (stereo not given in full) | 0.9 | 10.6 | 4.3 | 410.5 | 11.4* | 2.4
Cc1ccc(C(=O)c2nccn2C)cc1C | -9.4 | 2.5 | 2.7 | 275.4 | -1.0 | 0.5
CCn1c(-c2ccc(F)cc2)cnc1SCC(=O)N1CCCCC1C (stereo not given) | 1.8 | 5.7 | nt | nt | -1.8 | -0.8
O=C1/C(=C/c2ccco2)Oc2c1ccc(O)c2CN1CCCCC1 | 3.1 | 60.9* | -4.1 | 740.2 | -0.1 | 0.6
COc1ccc(NS(=O)(=O)c2ccc(O)c(NC(=O)c3cc4c(C)nn(-c5ccc(F)cc5)c4s3)c2)cc1 | 4.0 | 81.8* | -1.2 | 188.0 | -2.6 | -2.5
c1coc(-c2nnc(-c3ccco3)nn2)c1 | -0.4 | nt | 22.7* | 451.2 | -3.5 | -3.1
COCCN(C(=O)CCC(=O)Nc1cc(C)on1)C(C(=O)NC1CCCC1)c1ccccc1C (stereo not given) | -9.5 | 6.6 | 1.5 | 165.4 | -0.6 | -2.2
COc1nc(Nc2ccc(C(C)C)cc2)nc(OC)n1 | -5.8 | 11.4 | -0.7 | 0.0* | -3.5 | -2.1
Cc1ccc2oc(-c3ccc(C)c(NC(=O)Cc4cccs4)c3)nc2c1 | -9.4 | 56.1* | 0.1 | 199.8 | -3.5 | -1.9
